# This is a sample that favours compounds with a hit; in the whole collection about 1.2% have one here.
# bovine MsrA act – bovine methionine sulfoxide reductase A activation. purified bovine MsrA, absorbance read-out. activation, % at 10.6 µM. 360,000 tested, 0.3% active. AID 602163; in the data active = activation above about 7.5%;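 note: 0% = vehicle and 100% = reference activator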
# MsrA inh – bovine MsrA inhibition; purified bovine MsrA, absorbance read-out; inhibition, % at 15.5 µM; 360,000 tested, 0.75% active;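 note: 0% = vehicle wells with enzyme and 100% = reference inhibitor wells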
# A1 inh – inhibitors of the anti-apoptotic protein A1, read as caspase activation | MEF A1-2A-BIM cells, Caspase-Glo 3/7 luminescence, 3 h; percent of clofoctol response, vehicle zero | caspase activation, % (test concentration not listed) | 330,000 tested, 0.066% active | AID 2462;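 active = over half of replicate activation scores above 10%, or exactly half above 10 with the replicate mean above 10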
# proCasp7 act – counter-screen: procaspase-7 (human) activation | recombinant procaspase-7, Ac-DEVD-pNA absorbance 405 nm; D23A/D198A/D206A triple mutant, cannot self-cleave; scale: DMSO 0, 5 µM enzyme 100 | activation, % at 8.5 µM | 330,000 tested, 0.093% active | AID 463210;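 active = percent activation above the screen-wide mean plus 3 SD, cut at about 25% in these data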
# Target sequence (P55210 whole entry D23A/D198A/D206A): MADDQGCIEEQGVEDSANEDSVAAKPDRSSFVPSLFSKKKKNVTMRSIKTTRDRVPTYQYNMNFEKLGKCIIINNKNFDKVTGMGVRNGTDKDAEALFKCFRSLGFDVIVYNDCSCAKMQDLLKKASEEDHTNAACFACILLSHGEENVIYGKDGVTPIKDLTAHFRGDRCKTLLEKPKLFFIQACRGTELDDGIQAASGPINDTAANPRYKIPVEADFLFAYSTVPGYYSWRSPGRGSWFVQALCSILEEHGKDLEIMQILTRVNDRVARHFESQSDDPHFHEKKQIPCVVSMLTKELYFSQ
#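 System: Procaspase-7 triple mutant (PC-7 D3A); measure: % activation from two-timepoint absorbance difference, scaled to controls; times: 1 h compound preincubation, 2 h substrate cleavage, 25 °C; also added: Ac-DEVD-pNA substrate, 400 µM as added; measured by: Epi-absorbance of released pNA at 405 nm, two timepoints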
# procasp3 activ – activates human procaspase-3 | AID 463141 | recombinant procaspase-3 D3A, Ac-DEVD-pNA absorbance 405 nm | activation, % at 8.5 µM | 330,000 tested, 0.11% active;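 active = activation above the mean of all tested compounds plus 3 SD, cut at about 21% in these data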;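 note: 0% = DMSO alone and 100% = DMSO wells spiked with extra 5 µM PC-3 D3A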
#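 Compound: 8.5 µM single point, 0.8% DMSO / Material: Autoprocessing-dead procaspase-3 D3A mutant enzyme / Timing: 1 h preincubation plus 2 h reaction at 25 °C / Medium: Zinc-free HEPES/NaCl buffer with 0.01% Triton X-100 at pH 7.4 / Technique: 405 nm absorbance of p-nitroaniline, reads at 0 and 120 min / Repeats: one well per compound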
# MsrA inh confirm – bovine MsrA inhibition, confirmed; AID 651822; purified bovine MsrA, absorbance read-out; inhibition, % at 15.5 µM; shares compounds with MsrA inh; 2,300 tested, 41% active;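 note: coupled to thioredoxin reductase with NADPH and selenocystamine and DMSO as substrate; 0% = vehicle only and 100% = full effect of reference inhibitor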
# Starred values were filed as active, the others as inactive; . = no result given. Cut-off read from the data, not from the text of the source, unless noted: active = inhibition above about 4.5%; inactive = the rest.
SMILES,bovine MsrA act,MsrA inh,A1 inh,proCasp7 act,procasp3 activ,MsrA inh confirm
COc1ccc(NC(=O)/C=C2\SC(=O)NC2=O)cc1,-5,4.8*,0,5,2,3
Nc1[nH]c(C(=O)c2ccccc2)c(-c2ccccc2Cl)c1C(=O)NCCc1c[nH]c2ccccc12,.,0,.,.,.,.
CCCCc1cc(=O)oc2cc(C)cc(OC(C)C(=O)NCc3ccccn3)c12 (configuration not stated),-3,6.4*,-1,-4,9,0
CCC(=O)N1c2ccccc2NC2=C(C(=O)CCC2)C1c1cccnc1 (configuration not stated),-5,4.8*,1,15,8,3
COC(=O)[C@H](Cc1ccccc1)NC(=O)[C@H]1O[C@@H](n2cnc3c(=O)[nH]c(N)nc32)[C@H](O)[C@@H]1O,.,2,.,.,.,.
CC(=O)NS(=O)(=O)c1ccc(NC(=O)/C=C/c2ccco2)cc1,-7,6.0*,0,9,9,7.2*
COc1ccc(S(=O)(=O)N2CCCc3nc(C)c(C)cc32)cc1,.,1,.,.,.,.
O=C(NCc1nnnn1-c1ccc(F)cc1)C1CC(=O)N(c2ccc(F)cc2)C1 (configuration not stated),0,1,0,3,3,.
CN(C)C=NC(=O)/C(C#N)=C1\CCc2ccccc2N1,-15,6.3*,0,10,-4,3
CCn1cc(/C=C(\NC(=O)c2ccccc2F)C(=O)NCCN2CCOCC2)c2ccccc21,-5,5.3*,0,9,6,3
O=C(/C=C/c1ccc(O)c(O)c1)NC(=O)c1ccccc1O,-6,6.3*,0,-4,0,4
CCNC(=S)N/N=C(\C)c1cc2ccccc2o1,-11,5.6*,0,-5,-8,6.3*
COc1cc(/C=N/Nc2cc(C)nc(NS(=O)(=O)c3ccccc3)n2)ccc1O,-7,7.4*,0,-8,-5,6.9*
CC1Cc2ccccc2N1C1=NS(=O)(=O)c2ccccc21 (configuration not stated),-1,2,-1,2,12,.
O=C(NNC(=O)c1cc2ccccc2o1)c1ccc(F)cc1,-3,0,.,.,.,.
O=C(NN=Cc1c(O)ccc2ccccc12)c1ccncc1,-9,3,.,.,.,.
O=C(O)c1cc(S(=O)(=O)N2CCCCC2)ccc1N1CCOCC1,-2,1,0,10,8,.
CC12C=CC(C)(C3C(=O)NC(=O)C31)C1C3C(=O)NC(=O)C3C12 (configuration not stated),.,1,.,.,.,.
Cc1cc(C)c(S(=O)(=O)Nc2cc(SCC(=O)O)c(O)c3ccccc23)cc1C,.,.,1,-8,-22,.
CC(=O)c1cccc(Nc2cc(C)nc3c(C)cc(C)cc23)c1,-6,5.9*,0,3,6,2
Cc1noc(C)c1S(=O)(=O)Nc1ccc2c(c1)C(=O)N([C@H](C)CO)C[C@H](C)[C@@H](CN(C)C(=O)Nc1ccc3c(c1)OCO3)O2,-7,0,.,-3,1,.
CCc1cc(-c2[nH]ncc2-c2ccc(OC)cc2)c(O)cc1O,-1,7.1*,4,-6,-3,3
Fc1cccc(/C=N/Nc2cc(N3CCOCC3)ncn2)c1,-3,4.9*,0,6,0,3
CC1Cc2ccccc2N1C1=CC(=O)CCC1 (configuration not stated),-4,5.5*,-1,3,10,5.4*
CC(=O)Oc1ccc(-c2cc3ccccc3oc2=O)cc1,-2,4,-2,6,2,.
SMILES,bovine MsrA act,MsrA inh,A1 inh,proCasp7 act,procasp3 activ,MsrA inh confirm
COc1ccc(CN(C)C(=O)C2CCN(C(=O)Nc3ccccc3)CC2)cc1,-1,-1,0,-1,3,.
O=[N+]([O-])c1ccc(Nc2ccccc2)c2nonc12,4,5.8*,0,-16,-7,4
COC(=O)C1CC(Cl)CN1c1ncc(C(F)(F)F)cc1Cl (configuration not stated),-5,5.1*,-2,15,3,0
COc1ccc(OC)c(CNS(=O)(=O)c2ccccc2Br)c1,.,0,.,.,.,.
N#Cc1ccc2c(c1)nnn2-c1ccccc1,1,0,1,-1,1,.
O=C(NC12CC3CC(CC(C3)C1)C2)c1cnccn1,2,0,1,7,11,.
CCN1/C(=C/C(C)=O)Sc2ccc(OC)cc21,-4,5.5*,1,5,2,4
O=C(N[C@H](C(=O)N1CCC[C@H]1C(=O)NC1CCCC1)C1CCCCC1)C1CC1,.,-1,.,.,.,.
CC(C)C[C@@H](CNCC(=O)[C@H](CC(C)C)NC(=O)c1[nH]cnc1C(=O)N[C@@H](C)CN)NC(=O)c1nc[nH]c1C(=O)N[C@@H](CC(=O)O)C(=O)O,-1,-1,.,.,.,.

# Screens: PubChem BioAssay, several laboratories
